Assay outcomes from PubChem.
Sampled rows, rich in hits. Any-hit rate of the full collection: about 2.9%.
OX1R antag-1: blocks the human orexin 1 receptor; O43613; actives 1.8% (n = 330,000); OX1R-expressing cells, FRET antagonist read-out; inhibition, % at 6.6 µM; AID 485270; in the data active = inhibition mostly above about 38%, no sharp cut-off; inactive = mostly below about 40%
Target sequence (O43613 whole entry, looked up): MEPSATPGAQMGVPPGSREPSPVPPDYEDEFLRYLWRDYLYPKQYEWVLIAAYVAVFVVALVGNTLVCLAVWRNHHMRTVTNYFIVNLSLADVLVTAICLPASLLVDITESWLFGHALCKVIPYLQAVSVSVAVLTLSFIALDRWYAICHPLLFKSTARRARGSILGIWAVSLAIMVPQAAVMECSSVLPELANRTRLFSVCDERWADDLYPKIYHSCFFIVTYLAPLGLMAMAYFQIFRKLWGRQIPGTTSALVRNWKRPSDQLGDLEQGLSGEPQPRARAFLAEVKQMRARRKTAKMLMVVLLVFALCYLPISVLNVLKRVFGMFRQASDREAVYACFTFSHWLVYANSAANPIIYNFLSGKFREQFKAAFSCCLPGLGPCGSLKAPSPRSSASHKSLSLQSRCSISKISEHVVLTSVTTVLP
CHO parental Ca: counter-screen for OX1R antagonists: effect in parental CHO cells; parental CHO-K1, ATP-induced calcium, Fluo-8 fluorescence; inhibition, % at 5.6 µM; actives 0.63% (n = 330,000); AID 463079;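 active = inhibition above that plate's mean sample inhibition plus 3 SD, cut at about 26% in these data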
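material = parental CHO cells | also added = ATP as calcium-mobilizing challenge | dosing = single point at 5.6 µM | detection = intracellular calcium via Fluo-8 no-wash fluorescent dye | read-out = % inhibition | benchmarks = low control ATP plus DMSO, high control DMSO only | repeats = one well per compound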
CHO-K1 Ca antag: M1 antagonist counterscreen hit in parental CHO-K1 cells; ATP-induced calcium, Fluo-8 fluorescence; inhibition, % at 3 µM; actives 0.6% (n = 360,000);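 active = inhibition above a per-plate cutoff, the plate's mean sample inhibition plus 3 SD, cut at about 24% in these data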
OX1R antag-2: antagonists of human orexin 1 receptor | inhibition, % at 5 µM | actives 0.43% (n = 330,000) | O43613 | CHO/OX1R cells, Fluo-8 calcium fluorescence, orexin A;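 active = inhibition above its plate's threshold, mean inhibition of all tested compounds on the plate plus 3 SD, cut at about 37% in these data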
M1 ag parental: M1 agonist counterscreen hit in parental CHO-K1 cells. Fluo-8 calcium fluorescence; scaled to maximal ATP response, vehicle zero. activation, % at 3 µM. actives 0.48% (n = 360,000). AID 602248; in the data active = activation above about 15%;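 note: untransfected CHO-K1 host cells lacking M1 receptor as counterscreen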
M1 PAM parental: counter-screen for M1 PAMs: effect in parental CHO-K1 cells; ATP EC20, Fluo-8 calcium fluorescence; 0% at ATP EC20, 100% at ATP max; activation, % at 3 µM; actives 0.02% (n = 360,000); AID 602247;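 active = activation above the run cutoff, the mean activation of all test compounds plus 3 SD, cut at about 40% in these data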;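 note: peak over basal fluorescence ratio in a 140 s read after ATP addition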
Each line names hits and unclear results; the compound was inactive in the other large screens.

O=C(CSc1nnc2scc(-c3ccccc3)n12)Nc1nsc(-c2ccccc2)n1	OX1R antag-1 72.6
O=C(Nc1nnc(-c2cccs2)o1)c1cccc(C(F)(F)F)c1	M1 ag parental 32
CCOc1ccccc1C(=O)NCCCCNC(=O)c1ccccc1OCC	none (no result: OX1R antag-1, CHO parental Ca, OX1R antag-2)
Cc1cccc(NC(=S)N(CCCN2CCCC2)Cc2cccn2Cc2ccc(Cl)cc2)c1	M1 ag parental 17
COCCC(=O)N1CCC(Oc2ccc(C(=O)NCc3ncc(C)[nH]3)cc2)CC1	none
COc1ccc(C(=O)c2sc(Nc3cccc(OC)c3)c(C(=O)Nc3cccc(C)c3C)c2N)cc1	CHO parental Ca 60.0
CN(C)/C=C/c1oc2ccc(O)cc2c1[N+](=O)[O-]	OX1R antag-1 52.5
CN(CC(=O)Nc1ccccc1Cl)C(=O)c1cccc(S(=O)(=O)N2CCN(c3ccccc3)CC2)c1	CHO-K1 Ca antag 28.3 (no result: OX1R antag-1, CHO parental Ca, OX1R antag-2)
COc1cc(NC(=O)Nc2cccc([N+](=O)[O-])c2)cc(OC)c1	M1 ag parental 15.2
CC1CN(C2=NC(=O)/C(=C/c3ccncc3)S2)CC(C)O1 (stereo unspecified)	OX1R antag-1 34.1
CCc1ccc(S(=O)(=O)/N=C2/C=C(Sc3ncn[nH]3)C(=O)c3ccccc32)cc1	OX1R antag-1 68
Cc1ccc(S(=O)(=O)n2ccc3c(OCCOCCNCc4ccc(F)cc4)cccc32)cc1	CHO parental Ca 39
CCN(CC(=O)NCc1ccc(Cl)cc1)C(=O)CCc1ccccc1O	none
COc1ccc(/C=N/NC(=O)Cn2nnc3ccccc32)cc1OC	none
N#CC(C#N)=C(Nc1ccc(F)cc1)SCc1cccc(F)c1	OX1R antag-1 71
Cc1ccc(-c2nc(-c3ccccn3)sc2CC(=O)O)cc1	none
CC(=O)c1ccc(N2CCN(c3ccccc3O)CC2)c([N+](=O)[O-])c1	OX1R antag-1 79, CHO parental Ca 44, OX1R antag-2 63, M1 ag parental 19
CCc1ccc(-c2cc(C)no2)cc1S(=O)(=O)NCc1ccccc1OC	none
CCCNC(=O)COc1ncnc2sccc12	none
O=C(Nc1ccc(F)cc1F)N1CCN(CCc2ccccc2)CC1	M1 ag parental 30
CC1CCN(S(=O)(=O)c2cccc(S(=O)(=O)N3CCCC3)c2)CC1	none
CCN(Cc1nc2cc(Cl)ccc2c(=O)[nH]1)C(=O)c1ccc(C)c(NC(=O)c2ccco2)c1	OX1R antag-1 76
COc1cccc(-c2ccc3nccn3c2)c1	CHO-K1 Ca antag 28.4 (no result: OX1R antag-1, CHO parental Ca, OX1R antag-2)
O=c1ccn([C@@H]2O[C@H](CNCc3cccn3-c3ccncc3)[C@@H](O)[C@H]2O)c(=O)[nH]1	none (no result: OX1R antag-1, CHO parental Ca, OX1R antag-2)
CCN(C(=O)COC(=O)c1ccco1)c1c(N)n(Cc2ccccc2)c(=O)[nH]c1=O	none
Cc1[nH][nH]c(=O)c1C(c1ccc(-c2ccccc2C(=O)O)o1)c1c(C)[nH][nH]c1=O	OX1R antag-1 50.2
O=C(NNS(=O)(=O)c1cc(Cl)cc(Cl)c1)c1sccc1-n1cccc1	OX1R antag-1 69.4
Cc1ccc(O)c(Nc2ncnc3ccc([N+](=O)[O-])cc23)c1	none
COc1ccc(NC(=O)Cc2ccc(Cl)cc2)cc1S(=O)(=O)N1CCCCC1	none
CC(N)c1csc(Nc2ncccn2)n1 (stereo unspecified)	CHO-K1 Ca antag 25 (no result: OX1R antag-1, CHO parental Ca, OX1R antag-2)
COc1cc(N2CCCC2)c(OC)cc1/C=C1/NC(=S)NC1=O	CHO parental Ca 32, CHO-K1 Ca antag 35, OX1R antag-2 64, M1 ag parental 48
O=C(c1cccc(C(=O)N2CCN(Cc3ccccc3)CC2)c1)N1CCN(Cc2ccccc2)CC1	none
COc1cc(C(=O)Oc2cccc(Nc3ncnc4ccccc34)c2)cc(OC)c1OC	OX1R antag-1 56.1, CHO parental Ca 42.6, OX1R antag-2 64.1
COc1ccc(NC(=O)N2CCC(C(=O)c3ccc(F)cc3)CC2)cc1	none
CCOP(=O)(OCC)C(C)(C)NC(=O)c1cc([N+](=O)[O-])cc([N+](=O)[O-])c1	OX1R antag-1 59.3
Cc1noc(/C=C/Nc2ccc(F)cc2F)c1[N+](=O)[O-]	none
COc1ccc(S(=O)(=O)NCC(c2ccc3c(c2)OCO3)N2CCOCC2)cc1C (stereo unspecified)	none
CCOc1ccccc1O[C@H](c1ccccc1)[C@H]1CNCCO1	none
Cc1c(NC(=O)Cn2[nH]c(=O)c3ccccc3c2=O)c(=O)n(-c2ccccc2)n1C	none
Cc1ccc(S(=O)(=O)N2CCN(C(=O)C3CCCC3)CC2)cc1C	none
CCOC(=O)c1ccc(NCCOC)c([N+](=O)[O-])c1	none
CC1(C)CC(/C=C/c2ccccc2)=Nc2ccccc2N1	none
N#C/C(=C\c1ccccn1)c1nc2ccccc2s1	CHO parental Ca 44.5, CHO-K1 Ca antag 34.4, OX1R antag-2 57.1, M1 ag parental 33.9
COc1ccc(-c2cc(C(=O)OC(C)C(=O)Nc3c(C)n(C)n(-c4ccccc4)c3=O)c3ccccc3n2)cc1 (stereo unspecified)	OX1R antag-1 62
Cc1ccc(C)n1-c1cc([N+](=O)[O-])ccc1-n1ccnc1	none
O=C(NCc1ccccc1Cl)c1ccccc1CCc1ccccc1	OX1R antag-1 50, CHO parental Ca 66
COc1ccc(-c2cc(=O)c3ccccc3o2)cc1	OX1R antag-1 67
O=[N+]([O-])c1c(NCCCO)cc(N2CCN(Cc3ccc4c(c3)OCO4)CC2)c2nonc12	none
COc1ccc(NC(=O)CN2CCN(c3nc(-c4ccc(F)cc4)cs3)CC2)c(OC)c1	M1 PAM parental 53
O=C(Cc1c(O)c2ccccc2[nH]c1=O)N(Cc1ccccc1)Cc1ccccc1	none
COc1ccc(CCC(=O)OCC(=O)c2c(N)n(CC(C)C)c(=O)n(C)c2=O)cc1	CHO parental Ca 44, CHO-K1 Ca antag 32, M1 ag parental 16
CCOC(=O)COn1c(=O)c(-c2ccc(OC)c(OC)c2)[n+]([O-])c2ccccc21	OX1R antag-1 51.5 (no result: CHO-K1 Ca antag, M1 ag parental, M1 PAM parental)
O=C(NN1C(=O)/C(=C/c2ccc(O)cc2)SC1=S)c1cccc(O)c1	none
Cc1cc(/C=C(\C#N)C(=O)Nc2ccc(F)cc2)c(C)n1-c1ccc(N2CCOCC2)c([N+](=O)[O-])c1	none
O=C1Nc2ccc(Br)cc2/C1=C/C(=O)c1ccc2c(c1)OCO2	none
CC1(c2ccc(Cl)cc2)NC(=O)N(CC(=O)N2CCc3ccccc32)C1=O (stereo unspecified)	M1 ag parental 19
CSc1nc(Cc2ccccc2)nc2ccccc12	CHO-K1 Ca antag 24.0
Cc1ccccc1-n1nnnc1SCC(C)C	none
COC(=O)[C@]12CCCCC=C1N(Cc1ccccc1)C(=O)[C@H](CC(=O)N1CCCCC1)C2	none (no result: OX1R antag-1, CHO parental Ca, OX1R antag-2)
O=C(CC1C(=O)NCCN1Cc1ccccc1C(F)(F)F)NC1CCCCCC1 (stereo unspecified)	none
CN(Cc1ccccc1)C(=O)c1cc2ccccc2o1	none
CC1CCN(C(=O)C(C)Sc2nc(-c3ccccc3)cc(C(F)(F)F)n2)CC1 (stereo unspecified)	CHO parental Ca 30
COc1ccc(NC(=O)CC2CC3CCC2C3)cc1S(=O)(=O)N1CCOCC1 (stereo unspecified)	none
COc1cc2c(cc1OC)C(c1cc(OC)c(OC)c(OC)c1)C1(O)C(=O)OCC1(O)C2 (stereo unspecified)	none (no result: OX1R antag-1, CHO parental Ca, OX1R antag-2)
